Assays:
[1] = system: Mus musculus; experiment: Agonist effect on estrogen activity assessed as stimulation of uterine weight gain in ovariectomized mouse at 17 mg/kg, sc relative to control; format: functional; details: route subcutaneous
How it was run: (§1)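 Ovariectomized mice dosed sc once daily for three consecutive days with test compound in 10% EtOH-peanut oil. Uteri weighed about 24 h after last dose. Uterine weight gain per body weight expressed as % = 100·(T−C)/(E−C), E being the 17b-estradiol benzoate response and C vehicle. Mean ± SEM. Difference from vehicle tested by Student's t test (P < 0.05).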

[2] = (§2) AUC in Sprague-Dawley rat at 10 mg/kg, iv; format: ADME, organism-based, Plasma; set-up: dose 10 mg/kg, route intravenous; details: Sprague-Dawley, plasma
How it was run: (§3)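 Sprague–Dawley rats dosed as a solution in water/PEG200/EtOH (3:6:1), intravenously at 10 mg/kg or orally at 20 mg/kg. Plasma AUC of intact compound; total clearance also derived from iv data and bioavailability from po/iv AUC.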

[3] = Total clearance in Sprague-Dawley rat at 10 mg/kg, iv; format: ADME, organism-based; set-up: dose 10 mg/kg, route intravenous; details: in vivo
How it was run: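 Sprague–Dawley rats were given a single iv dose as a solution in water/PEG200/EtOH (3:6:1). Total clearance was derived alongside plasma AUC.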

[4] = (§4) AUC in Sprague-Dawley rat at 20 mg/kg, po; format: ADME, organism-based, Plasma; set-up: dose 20 mg/kg, route oral; details: Sprague-Dawley, plasma; how it was run: as §3
[5] = Bioavailability in Sprague-Dawley rat; format: ADME, organism-based; details: in vivo
How it was run: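 Sprague–Dawley rats were given the compound as a solution in water/PEG200/EtOH (3:6:1), 10 mg/kg iv and 20 mg/kg po. Plasma AUC was determined for each route.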

[6] = AUC in cynomolgus monkey at 3 mg/kg, iv; format: ADME, organism-based, Macaca fascicularis; set-up: dose 3 mg/kg, route intravenous; details: plasma
How it was run: (§5)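 Cynomolgus monkeys given 3 mg/kg intravenously or orally as a solution in water/PEG200/EtOH (4:8:3). Plasma AUC of intact compound; after oral dosing the 17-position metabolite was also quantified, and bioavailability was calculated from po versus iv AUC.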

[7] = AUC in CD1 mouse at 30 mg/kg, po; format: ADME, organism-based; set-up: dose 30 mg/kg, route oral; details: plasma
How it was run: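 CD-1 mice dosed orally at 30 mg/kg as a suspension in 5% gum arabic. Plasma AUC measured for intact compound and separately for its 17-position metabolite (17-keto/17-hydroxy interconversion product).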

[8] = AUC in CD1 mouse at 10 mg/kg, iv; format: ADME, organism-based; set-up: dose 10 mg/kg, route intravenous; details: plasma
How it was run: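 CD-1 mice dosed intravenously at 10 mg/kg as a solution in water/PEG200/EtOH (3:6:1). Plasma AUC of intact compound.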

[9] = Bioavailability in CD1 mouse; format: ADME, organism-based; details: in vivo
How it was run: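 CD-1 mice were dosed orally at 30 mg/kg as a suspension in 5% gum arabic, and intravenously at 10 mg/kg as a solution in water/PEG200/EtOH (3:6:1). Plasma AUC of the intact compound was measured for each route. The 17-keto or 17-hydroxy metabolite was also monitored.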

[10] = AUC in cynomolgus monkey at 3 mg/kg, po; format: ADME, organism-based, Macaca fascicularis; set-up: dose 3 mg/kg, route oral; details: plasma; how it was run: as §5
[11] = Bioavailability in cynomolgus monkey; format: ADME, organism-based, Macaca fascicularis; details: in vivo
How it was run: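 Cynomolgus monkeys received 3 mg/kg by both the oral and intravenous routes, as a solution in water/PEG200/EtOH (4:8:3). Plasma AUC of the intact compound and of the interconverting 17-keto/17-hydroxy metabolite was measured.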

[12] = biological target: T1, Estrogen receptor (Homo sapiens) (UniProt P03372); experiment: Displacement of [3H]estradiol from recombinant ERalpha relative to estradiol
T1 sequence (whole entry): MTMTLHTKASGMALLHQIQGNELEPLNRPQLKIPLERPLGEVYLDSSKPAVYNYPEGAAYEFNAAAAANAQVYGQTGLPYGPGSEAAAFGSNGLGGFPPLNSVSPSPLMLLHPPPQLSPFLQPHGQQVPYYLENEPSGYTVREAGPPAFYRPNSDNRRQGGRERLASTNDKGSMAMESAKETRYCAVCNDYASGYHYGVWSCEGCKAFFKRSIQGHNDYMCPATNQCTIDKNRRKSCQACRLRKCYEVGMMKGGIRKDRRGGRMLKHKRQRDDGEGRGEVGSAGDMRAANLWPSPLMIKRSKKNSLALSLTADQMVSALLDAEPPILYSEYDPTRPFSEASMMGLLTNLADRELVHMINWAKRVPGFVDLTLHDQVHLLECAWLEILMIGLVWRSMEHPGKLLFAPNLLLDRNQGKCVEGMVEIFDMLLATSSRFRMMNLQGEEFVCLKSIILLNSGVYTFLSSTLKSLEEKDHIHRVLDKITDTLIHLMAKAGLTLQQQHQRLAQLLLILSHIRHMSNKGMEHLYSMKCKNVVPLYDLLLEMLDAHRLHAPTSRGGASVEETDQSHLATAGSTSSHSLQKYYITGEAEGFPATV
How it was run: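 Competitive radiometric binding assay using human recombinant ERα, with [3H]estradiol displaced by the test compound. Result is expressed as relative binding affinity (%), with estradiol set to 100.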

[13] = system: Mus musculus; experiment: Antagonist effect on estrogen activity assessed as inhibition of estrogen-stimulated uterine weight gain in ovariectomized mouse at 1 mg/kg, po; format: functional
How it was run: (§6)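 Ovariectomized mice given 0.1 lg 17b-estradiol benzoate sc in peanut oil plus oral test compound in 5% gum arabic-water suspension, once daily for three consecutive days. Uteri weighed about 24 h after last dose. % inhibition = 100·(1−(T−C)/(E−C)), using uterine weight gain per body weight. C is vehicle. Mean ± SEM.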

[14] = system: Mus musculus; experiment: Antagonist effect on estrogen activity assessed as inhibition of estrogen-stimulated uterine weight gain in ovariectomized mouse at 3 mg/kg, po; format: functional; how it was run: as §6
[15] = system: Mus musculus; experiment: Antagonist effect on estrogen activity assessed as inhibition of estrogen-stimulated uterine weight gain in ovariectomized mouse at 10 mg/kg, po; format: functional; how it was run: as §6
[16] = system: Rattus norvegicus; experiment: as §2; format: ADME, organism-based, Plasma; set-up: dose 10 mg/kg, route intravenous; details: in vivo; how it was run: as §3
[17] = system: Rattus norvegicus; experiment: as §4; format: ADME, organism-based, Plasma; set-up: dose 20 mg/kg, route oral; details: in vivo; how it was run: as §3
[18] = system: Mus musculus; experiment: Agonist effect on estrogen activity assessed as stimulation of uterine weight gain in ovariectomized mouse at 50 mg/kg, sc relative to control; format: functional; details: route subcutaneous; how it was run: as §1

SMILES: C[C@]12CC[C@@H]3c4ccc(O)cc4C[C@@H](CCCCCCCC[C@@H](CCCC(F)(F)C(F)(F)C(F)(F)C(F)(F)F)C(=O)O)[C@H]3[C@@H]1CC[C@@H]2O
- Activity [1]: 4%
- AUC [2]: 146 µg·h/mL
- clearance [3]: 1.23 mL/min/kg
- AUC [4]: 98 µg·h/mL
- bioavailability [5]: 33%
- AUC [6]: 88 µg·h/mL
- AUC [7]: 274 µg·h/mL
- AUC [8]: 244 µg·h/mL
- bioavailability [9]: 37%
- AUC [10]: 0.42 µg·h/mL
- bioavailability [11]: 0.48%
- RBA [12]: 1.1%
- inhibition in vivo at 1 mg/kg [13]: 59%
- inhibition in vivo at 3 mg/kg [14]: 93%
- inhibition in vivo at 10 mg/kg [15]: 99%

SMILES: C[C@]12CC[C@@H]3c4ccc(O)cc4C[C@@H](CCCCCCCCC(CCCC(F)(F)C(F)(F)C(F)(F)C(F)(F)F)C(=O)O)[C@H]3[C@@H]1CC[C@@H]2O (stereo partly specified)
- Activity [1]: 4%
- AUC [2]: 207 µg·h/mL
- clearance [3]: 0.817 mL/min/kg
- AUC [4]: 144 µg·h/mL
- bioavailability [5]: 35%
- RBA [12]: 1.4%
- inhibition in vivo at 1 mg/kg [13]: 64%
- inhibition in vivo at 3 mg/kg [14]: 87%
- inhibition in vivo at 10 mg/kg [15]: 96%

SMILES: C[C@]12CC[C@@H]3c4ccc(O)cc4C[C@@H](CCCCCCCCCC(CCCC(F)(F)C(F)(F)F)C(=O)O)[C@H]3[C@@H]1CC[C@@H]2O (stereo partly specified)
- RBA [12]: 1.4%
- inhibition in vivo at 1 mg/kg [13]: 22%
- inhibition in vivo at 3 mg/kg [14]: 30%
- inhibition in vivo at 10 mg/kg [15]: 80%

SMILES: C[C@]12CC[C@@H]3c4ccc(O)cc4C[C@@H](CCCCCCCC[C@H](CCCC(F)(F)C(F)(F)C(F)(F)C(F)(F)F)C(=O)O)[C@H]3[C@@H]1CC[C@@H]2O
- Activity [1]: 3%
- AUC [2]: 254 µg·h/mL
- clearance [3]: 0.65 mL/min/kg
- AUC [4]: 190 µg·h/mL
- bioavailability [5]: 37%
- AUC [7]: 470 µg·h/mL
- AUC [8]: 447 µg·h/mL
- bioavailability [9]: 35%
- AUC [10]: 0.3 µg·h/mL
- RBA [12]: 1%
- inhibition in vivo at 1 mg/kg [13]: 58%
- inhibition in vivo at 3 mg/kg [14]: 88%
- inhibition in vivo at 10 mg/kg [15]: 103%

SMILES: C[C@]12CC[C@@H]3c4ccc(O)cc4C[C@@H](CCCCCCCCC[S+]([O-])CCCC(F)(F)C(F)(F)F)[C@H]3[C@@H]1CC[C@@H]2O (stereo partly specified) [FULVESTRANT]
- AUC [16]: 5.3 µg·h/mL
- AUC [17]: 1.7 µg·h/mL
- inhibition in vivo at 1 mg/kg [13]: 11%
- inhibition in vivo at 3 mg/kg [14]: 29%
- inhibition in vivo at 10 mg/kg [15]: 54%

SMILES: C[C@]1(c2ccc(O)cc2)CSc2cc(O)ccc2[C@H]1CCCCCCCCC(CCCC(F)(F)C(F)(F)F)C(=O)O (stereo partly specified)
- AUC [16]: 228 µg·h/mL
- AUC [17]: 209 µg·h/mL
- inhibition in vivo at 1 mg/kg [13]: 11%
- inhibition in vivo at 3 mg/kg [14]: 41%
- inhibition in vivo at 10 mg/kg [15]: 77%

SMILES: C[C@]12CC[C@@H]3c4ccc(O)cc4C[C@@H](CCCCCCCCCC(CCCC(F)(F)C(F)(F)C(F)(F)C(F)(F)F)C(=O)O)[C@H]3[C@@H]1CC[C@@H]2O (stereo partly specified)
- RBA [12]: 0.7%
- inhibition in vivo at 1 mg/kg [13]: 27%
- inhibition in vivo at 3 mg/kg [14]: 42%
- inhibition in vivo at 10 mg/kg [15]: 85%

SMILES: C[C@]12CC[C@@H]3c4ccc(O)cc4C[C@@H](CCCCCCCCC(CCCC(F)(F)C(F)(F)F)C(=O)O)[C@H]3[C@@H]1CC[C@@H]2O (stereo partly specified)
- RBA [12]: 0.8%
- inhibition in vivo at 1 mg/kg [13]: 37%
- inhibition in vivo at 3 mg/kg [14]: 67%
- inhibition in vivo at 10 mg/kg [15]: 87%

SMILES: C[C@]12CC[C@@H]3c4ccc(O)cc4C[C@@H](CCCCCCCC[C@@H](CCCC(F)(F)C(F)(F)C(F)(F)C(F)(F)F)C(=O)O)[C@H]3[C@@H]1CCC2=O
- Activity [18]: 1%
- AUC [2]: 50 µg·h/mL
- AUC [4]: 32 µg·h/mL
- bioavailability [5]: 32%
- AUC [6]: 77 µg·h/mL
- AUC [7]: 468 µg·h/mL
- AUC [8]: 389 µg·h/mL
- bioavailability [9]: 40%
- AUC [10]: 2.42 µg·h/mL
- bioavailability [11]: 3.1%
- RBA [12]: 1%
- inhibition in vivo at 1 mg/kg [13]: 54%
- inhibition in vivo at 3 mg/kg [14]: 85%
- inhibition in vivo at 10 mg/kg [15]: 96%

SMILES: C[C@]12CC[C@@H]3c4ccc(O)cc4C[C@@H](CCCCCCCCCC(CCC(F)(F)C(F)(F)C(F)(F)C(F)(F)F)C(=O)O)[C@H]3[C@@H]1CC[C@@H]2O (stereo partly specified)
- RBA [12]: 0.7%
- inhibition in vivo at 1 mg/kg [13]: 27%
- inhibition in vivo at 3 mg/kg [14]: 49%
- inhibition in vivo at 10 mg/kg [15]: 92%

SMILES: C[C@]12CC[C@@H]3c4ccc(O)cc4C[C@@H](CCCCCCCCC(CCC(F)(F)C(F)(F)C(F)(F)C(F)(F)F)C(=O)O)[C@H]3[C@@H]1CC[C@@H]2O (stereo partly specified)
- RBA [12]: 0.6%
- inhibition in vivo at 1 mg/kg [13]: 55%
- inhibition in vivo at 3 mg/kg [14]: 80%
- inhibition in vivo at 10 mg/kg [15]: 98%
